The text below walks through data of ChEMBL document CHEMBL4382218, “Design, synthesis and antifungal evaluation of borrelidin derivatives” (Bioorg Med Chem, 2018).

In one data set the test system is Candida albicans. The experiment in a line: Antifungal activity against Candida albicans ATCC MYA-2876 after 48 hrs by micro broth dilution method. The data set is classed as functional. The settings on record: ATCC MYA-2876, 48 h. A digest of the protocol: (§1)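 Broth microdilution in RPMI-1640 (NaHCO3, MOPS, pH 7.0). Compounds are dissolved in DMSO and serially diluted 2-fold to eight concentrations, with stocks of […]. Fungal inocula are 2 × 10³ cfu/mL. Plates are incubated 48 h at 28 °C. The MIC is the lowest concentration with no turbidity, and the highest concentration tested is 100 μg/mL.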

Another data set has as its system Aspergillus fumigatus. The experiment in a line: Antifungal activity against Aspergillus fumigatus CCTCC AF 93048 after 48 hrs by micro broth dilution method. The data set is classed as functional. The settings on record: CCTCC AF 93048, 48 h. A digest of the protocol:
as §1
In general terms: Dilution methods test growth across graded concentrations, often in twofold steps.

Data set [1] in a line: Selectivity index, ratio of IC50 for HEK293T cells to MIC for Candida parapsilosis ATCC 22019. The data set is classed as toxicity. The settings on record: human, read-out: Selectivity Index.
The next data set has as its system HEK-293T. Description: Cytotoxicity against HEK293T cells assessed as growth inhibition after 48 hrs by MTT assay. The data set is classed as cell-based. The settings on record: Homo sapiens. A digest of the protocol: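 293T cells are grown in DMEM with 10% FBS, L-glutamine and penicillin/streptomycin at 37 °C in 5% CO₂. Cells are seeded at 7 × 10³ per well and exposed to six concentrations (0.33-100.0 μM) for 48 h. MTT is then added for 4 h, formazan is dissolved in DMSO and read at 570 nm. IC50 comes from non-linear regression, n = 3 independent experiments.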
On the technique in general: Tetrazolium assays rely on reduction of a dye to a coloured formazan, in cell work by metabolically active cells.

Data set [2] in a line: Selectivity index, ratio of IC50 for HEK293T cells to MIC for Candida albicans ATCC MYA-2876. It counts as toxicity. The settings on record: human, read-out: Selectivity Index.
A further data set relates to Candida parapsilosis. The experiment in a line: Antifungal activity against Candida parapsilosis ATCC 22019 after 48 hrs by micro broth dilution method. It counts as functional. The settings on record: Lodderomyces parapsilosis, ATCC 22019, 48 h. The essentials: as §1
Data set [3] in a line: Selectivity index, ratio of IC50 for HEK293T cells to MIC for Aspergillus fumigatus CCTCC AF 93048. The settings on record: human, read-out: Selectivity Index. It counts as toxicity.

The MIC is the least concentration at which growth counts as inhibited. A high value points to a need for much substance. As usually defined, the IC50 is the concentration needed to halve the response being measured.

Values after ≈ are worked out from the molar mass of the structure shown.

Consider `C[C@@H]1C[C@H](C)C[C@H](C)[C@@H](O)CC(=O)O[C@H]([C@@H]2CCC[C@H]2C(=O)OCCN2CCCC2)C/C=C/C=C(/C#N)[C@H](O)[C@@H](C)C1`, for which the MIC in the data set with Candida albicans is 50 µg/mL (≈ 85.2 µM); against Aspergillus fumigatus it was 50 µg/mL (≈ 85.2 µM); in the data set on Candida parapsilosis, 12.5 µg/mL (≈ 21.3 µM). The selectivity ratio in data set [1] is 2.81; in data set [2] it was 0.71; in data set [3], 0.71. For the same molecule, the IC50 in the data set on HEK-293T worked out at 35.2 µg/mL (≈ 60 µM).

As to `C[C@@H]1C[C@H](C)C[C@H](C)[C@@H](O)CC(=O)O[C@H]([C@@H]2CCC[C@H]2C(=O)OCCN2CCN(C)CC2)C/C=C/C=C(/C#N)[C@H](O)[C@@H](C)C1`, the MIC against Candida albicans was found to be 100 µg/mL (≈ 162 µM); against Aspergillus fumigatus, 50 µg/mL (≈ 81.2 µM); in the data set with Candida parapsilosis it was 25 µg/mL (≈ 40.6 µM). Also, the selectivity ratio is 2.34 in data set [1], 0.58 in data set [2] and 1.17 in data set [3]. Moreover, the IC50 with HEK-293T amounted to 58.5 µg/mL (≈ 94.9 µM).
